pIC50: −log10 of the molar value. ≈ marks a conversion by molar mass, not a printed value. Calls of active or inactive are those of the source. The calls are words filed in the database; no cut-off is given here.
Columns and labels:
Plasmodium berghei [1] = test: Antimalarial activity against GFP-fused Plasmodium berghei ANKA infected in mouse assessed as mouse mean survival days at 30 mg/kg, po administered once daily for 4 days; assay type: functional
Procedure, shortened: (§1)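 P. berghei-infected mice (n=3 per dose) dosed orally once daily on 4 consecutive days at 4, 24, 48 and 72 h after infection; compound in 90/10 Tween80/ethanol (v/v) diluted 10-fold with water. Read-outs were % parasitemia reduction, mean survival time in days and cure; mice with <40% parasitemia reduction euthanized on day 4.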

Plasmodium berghei [2] = test: Antimalarial activity against GFP-fused Plasmodium berghei ANKA infected in mouse assessed as reduction in parasitemia at 3 mg/kg, po administered once daily for 4 days by flow cytometry relative to control; assay type: functional; design: scale not given: the % may be the effect or the level left
Procedure, shortened: (§2)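 P. berghei-infected mice, 3 per group. Compound formulated in 90/10 Tween80/ethanol (v/v), diluted 10-fold with water, given orally once daily at 4, 24, 48 and 72 h post-infection. Outcomes: % parasitemia reduction versus untreated control, mean survival days, and cured/infected. Mice with <40% reduction euthanized on day 4.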

Plasmodium berghei [3] = test: Antimalarial activity against GFP-fused Plasmodium berghei ANKA infected in mouse assessed as mouse mean survival days at 10 mg/kg, po administered once daily for 4 days; assay type: functional; procedure, shortened: as §1
Huh-7 = test: Cytotoxicity against human HuH7 cells at 1 to 10 uM after 48 hrs by Alamarblue assay; assay type: cell-based; conditions: huh-7, 48 h
Plasmodium falciparum [4] = test: Ratio of IC50 for chloroquine-sensitive Plasmodium falciparum NF54 early 2/3 stage gametocytes to IC50 for chloroquine-sensitive Plasmodium falciparum NF54 late 4/5 stage gametocytes; assay type: functional
Procedure, shortened: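 Early (stage II/III) and late (stage IV/V) gametocytes tested in parallel luciferase reporter assays; stage preference = EG IC50/LG IC50.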

[5] = Half life in C57/Bl6 mouse at 10 mg/kg, po administered via gavage by LC-MS method; assay type: ADME, organism-based; conditions: in vivo
Procedure, shortened: (§3)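 Mice (n=3) given a single oral dose of 10 mg/kg as a suspension in […] HPMC; plasma sampled over 24 h. Parameters were estimated by nonlinear mixed-effects modelling with a two-compartment disposition model, first-order absorption and elimination.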

[6] = Half life in C57/Bl6 mouse at 2.5 mg/kg, iv by LC-MS method; assay type: ADME, organism-based; conditions: in vivo
Procedure, shortened: (§4)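 Mice (n=3) given a single intravenous dose of 2.5 mg/kg in dimethylacetamide:polyethylene glycol:propylene glycol/ethanol (4:1) at 1:3:6; 24 h sampling. Parameters were fitted by nonlinear mixed-effects two-compartment model with first-order elimination.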

Plasmodium falciparum [7] = test: Anti-plasmodial activity against chloroquine-sensitive Plasmodium falciparum NF54 by [3H]-hypoxanthine incorporation assay; assay type: functional
Procedure, shortened: (§5)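 P. falciparum asexual blood-stage growth inhibition by [3H]hypoxanthine incorporation; chloroquine and artesunate run as reference drugs in every experiment; IC50 given as mean of ≥2 independent experiments.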

Plasmodium berghei [8] = test: Antimalarial activity against GFP-fused Plasmodium berghei ANKA infected in mouse assessed as reduction in parasitemia at 10 mg/kg, po administered once daily for 4 days by flow cytometry relative to control; assay type: functional; design: scale not given: the % may be the effect or the level left; procedure, shortened: as §2
[9] = Oral bioavailability in C57/Bl6 mouse at 10 mg/kg administered via gavage by LC-MS method; assay type: ADME, organism-based; conditions: in vivo; procedure, shortened: as §3
Mus musculus [10] = test: AUC (0 to infinity) in C57/Bl6 mouse at 2.5 mg/kg, iv by LC-MS method; assay type: ADME, organism-based; design: dose 2.5 mg/kg, time infinity, route intravenous; conditions: in vivo; procedure, shortened: as §4
[11] = Volume of distribution in C57/Bl6 mouse at 2.5 mg/kg, iv by LC-MS method; assay type: ADME, organism-based; conditions: in vivo; procedure, shortened: as §4
[12] = Cmax in C57/Bl6 mouse at 10 mg/kg, po administered via gavage by LC-MS method; assay type: ADME, organism-based; design: dose 10 mg/kg, route oral; conditions: in vivo; procedure, shortened: as §3
Plasmodium berghei [13] = test: Antimalarial activity against GFP-fused Plasmodium berghei ANKA infected in mouse assessed as protection against parasitemia at 3 mg/kg, po administered once daily for 4 days measured 30 days post infection by light microscopy; assay type: functional, organism-based; procedure, shortened: as §2
Mus musculus [14] = test: AUC (0 to infinity) in C57/Bl6 mouse at 10 mg/kg, po administered via gavage by LC-MS method; assay type: ADME, organism-based; design: dose 10 mg/kg, route oral, time infinity; conditions: in vivo; procedure, shortened: as §3
Plasmodium falciparum [15] = test: Anti-plasmodial activity against multidrug resistant Plasmodium falciparum K1 by [3H]-hypoxanthine incorporation assay; assay type: functional; procedure, shortened: as §5
Plasmodium berghei [16] = test: Antimalarial activity against GFP-fused Plasmodium berghei ANKA infected in mouse assessed as mouse mean survival days at 50 mg/kg, po administered once daily for 4 days; assay type: functional; procedure, shortened: as §1
[17] = Tmax in C57/Bl6 mouse at 10 mg/kg, po administered via gavage by LC-MS method; assay type: ADME, organism-based; conditions: in vivo; procedure, shortened: as §3
CHO = test: Cytotoxicity against CHO cells after by MTT assay; assay type: cell-based; conditions: Cricetulus griseus
[18] = Clearance in C57/Bl6 mouse at 2.5 mg/kg, iv by LC-MS method; assay type: ADME, organism-based; conditions: in vivo; procedure, shortened: as §4
[19] = Metabolic stability in Balb/c mouse liver microsomes assessed as compound remaining at 1 uM in presence of NADPH after 30 mins by LC-MS/MS analysis; assay type: ADME, microsome; conditions: read-out: Stability
Procedure, shortened: (§6)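 Mouse and human liver microsomes; % compound remaining after 30 min.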

Plasmodium berghei [20] = test: Antimalarial activity against GFP-fused Plasmodium berghei ANKA infected in mouse assessed as mouse mean survival days at 3 mg/kg, po administered once daily for 4 days; assay type: functional; procedure, shortened: as §1
Plasmodium falciparum [21] = test: Anti-plasmodial activity against chloroquine-sensitive Plasmodium falciparum NF54 late 4/5 stage gametocytes after 48 hrs by luciferin-luciferase reaction based bioluminescence assay; assay type: functional; conditions: NF54, 48 h
Plasmodium berghei [22] = test: Antimalarial activity against GFP-fused Plasmodium berghei ANKA infected in mouse assessed as protection against parasitemia at 50 mg/kg, po administered once daily for 4 days measured 30 days post infection by light microscopy; assay type: functional, organism-based; procedure, shortened: as §2
Plasmodium berghei [23] = test: Antimalarial activity against GFP-fused Plasmodium berghei ANKA infected in mouse assessed as protection against parasitemia at 10 mg/kg, po administered once daily for 4 days measured 30 days post infection by light microscopy; assay type: functional, organism-based; procedure, shortened: as §2
[24] = Kinetic solubility of the compound in FaSSIF at pH 6.5 after 2 hrs by shake flask method; assay type: physicochemical; conditions: read-out: Kinetic_solubility
[25] = Metabolic stability in human liver microsomes assessed as compound remaining at 1 uM in presence of NADPH after 30 mins by LC-MS/MS analysis; assay type: ADME, microsome; conditions: read-out: Stability; procedure, shortened: as §6
[26] = Selectivity index, ratio of IC50 for CHO cells to IC50 for chloroquine-sensitive Plasmodium falciparum NF54; assay type: toxicity; conditions: hamster, read-out: Ratio IC50
Procedure, shortened: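 Selectivity index = IC50 CHO / IC50 PfNF54.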

Plasmodium berghei [27] = test: Antimalarial activity against GFP-fused Plasmodium berghei ANKA infected in mouse assessed as reduction in parasitemia at 50 mg/kg, po administered once daily for 4 days by flow cytometry relative to control; assay type: functional; design: scale not given: the % may be the effect or the level left; procedure, shortened: as §2
Plasmodium berghei [28] = test: Antimalarial activity against GFP-fused Plasmodium berghei ANKA infected in mouse assessed as reduction in parasitemia at 30 mg/kg, po administered once daily for 4 days by flow cytometry relative to control; assay type: functional; design: scale not given: the % may be the effect or the level left; procedure, shortened: as §2
Plasmodium falciparum [29] = test: Ratio of IC50 for chloroquine-sensitive Plasmodium falciparum NF54 after 24 hrs to IC50 for chloroquine-sensitive Plasmodium falciparum NF54 after 72 hrs; assay type: functional
Plasmodium berghei [30] = test: Antimalarial activity against GFP-fused Plasmodium berghei ANKA infected in mouse assessed as protection against parasitemia at 30 mg/kg, po administered once daily for 4 days measured 30 days post infection by light microscopy; assay type: functional, organism-based; procedure, shortened: as §2
Plasmodium falciparum [31] = test: Anti-plasmodial activity against chloroquine-sensitive Plasmodium falciparum NF54 late 4/5 stage gametocytes assessed as reduction in ATP levels after 24 hrs by BacTiter-Glo reagent based bioluminescence assay; assay type: functional; conditions: NF54, 24 h
Ferriprotoporphyrin IX [32] = test: Inhibition of beta hematin formation in ring stage of chloroquine-sensitive Plasmodium falciparum NF54 assessed as decrease in haemozoin level at 0.5 to 3 times IC50 after 36 hrs by UV-vis spectra analysis
Procedure, shortened: (§7)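 Synchronized ring-stage parasites treated with increasing drug concentrations, then cellular fractionation. Free haem and haemozoin quantified as iron (fg/cell) and compared with untreated control; significance by p-values; parasite survival overlaid.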

Ferriprotoporphyrin IX [33] = test: Inhibition of beta hematin formation in ring stage of chloroquine-sensitive Plasmodium falciparum NF54 assessed as increase in free heme level at 0.5 to 3 times IC50 after 36 hrs by UV-vis spectra analysis; procedure, shortened: as §7
Ferriprotoporphyrin IX [34] = test: Inhibition of beta hematin formation in water/NP40/DMSO solution after 5 hrs
Plasmodium berghei [35] = test: Antimalarial activity against GFP-fused Plasmodium berghei ANKA liver stage infected in HuH7 cells pretreated for 1 hr followed by parasite infection at 1 uM after 48 hrs by luciferase reporter gene assay; assay type: functional, cell-based
Plasmodium berghei [36] = test: Antimalarial activity against GFP-fused Plasmodium berghei ANKA liver stage infected in HuH7 cells pretreated for 1 hr followed by parasite infection after 48 hrs by luciferase reporter gene assay; assay type: functional, cell-based; conditions: Huh-7

## CCNCCNc1cc(-c2ccc(C(F)(F)F)cc2)c(C#N)c2nc3cc(Cl)cc(Cl)c3n12
Plasmodium berghei [1]
  MSD: 30 days
Plasmodium berghei [2]
  Activity: 99.4%
Plasmodium berghei [3]
  MSD: 18 days
Huh-7
  Activity: Non-Toxic
Plasmodium falciparum [4]
  Ratio IC50: 1.2
[5]
  half-life: 21 h
[6]
  half-life: 21 h
Plasmodium falciparum [7]
  pIC50: 7.52
Plasmodium berghei [8]
  Activity: 99.4%
[9]
  bioavailability: 30%
Mus musculus [10]
  AUC: 9.52 µM·h
[11]
  Vd: 19 L/kg
[12]
  Cmax: 220 nM
Plasmodium berghei [13]
  Activity: inactive
Mus musculus [14]
  AUC: 11.4 µM·h
Plasmodium falciparum [15]
  pIC50: 7.40
Plasmodium berghei [16]
  MSD: 30 days
[17]
  Tmax: > 10 h
CHO
  pIC50: 4.95
[18]
  clearance: 11 mL/min/kg
[19]
  remaining at 0.5 h, 1 µM: 87%
Plasmodium berghei [20]
  MSD: 16 days
Plasmodium falciparum [21]
  pIC50: 5.84
Plasmodium berghei [22]
  Activity: Active
Plasmodium berghei [23]
  Activity: inactive
[24]
  solubility kinetic at 2 h: 20 µM (≈ 9.85 µg/mL)
[25]
  remaining at 0.5 h, 1 µM: 87%
[26]
  selectivity ratio: 431
Plasmodium berghei [27]
  Activity: 98%
Plasmodium berghei [28]
  Activity: 99.4%

## CCNCCNc1cc(-c2ccc(C(F)(F)F)cc2)c(C#N)c2nc3cc(Cl)c(Cl)cc3n12
Plasmodium berghei [1]
  MSD: 30 days
Plasmodium berghei [2]
  Activity: 99.5%
Plasmodium berghei [3]
  MSD: 18 days
Huh-7
  Activity: Non-Toxic
Plasmodium falciparum [4]
  Ratio IC50: 1.2
[5]
  half-life: 15 h
[6]
  half-life: 15 h
Plasmodium falciparum [7]
  pIC50: 7.70
Plasmodium berghei [8]
  Activity: 99.6%
Plasmodium falciparum [29]
  Ratio IC50: 1.5 - 2
[9]
  bioavailability: < 15%
Mus musculus [10]
  AUC: 4.27 µM·h
[11]
  Vd: 26 L/kg
[12]
  Cmax: 70 nM
Plasmodium berghei [13]
  Activity: inactive
Mus musculus [14]
  AUC: 2.63 µM·h
Plasmodium falciparum [15]
  pIC50: 7.70
Plasmodium berghei [16]
  MSD: 30 days
[17]
  Tmax: 10 h
Plasmodium berghei [30]
  Activity: Active
CHO
  pIC50: 5.47
[18]
  clearance: 21 mL/min/kg
[19]
  remaining at 0.5 h, 1 µM: 81%
Plasmodium berghei [20]
  MSD: 17 days
Plasmodium berghei [22]
  Activity: Active
Plasmodium berghei [23]
  Activity: inactive
[24]
  solubility kinetic at 2 h: 10 µM (≈ 4.92 µg/mL)
[25]
  remaining at 0.5 h, 1 µM: 95%
Plasmodium falciparum [31]
  pIC50: 6.14
[26]
  selectivity ratio: 188
Plasmodium berghei [27]
  Activity: 98%
Plasmodium berghei [28]
  Activity: 99.7%

## N#Cc1c(-c2ccc(C(F)(F)F)cc2)c(F)c(NCCN2CCC(O)C2)n2c1nc1ccccc12 (stereo not given)
Ferriprotoporphyrin IX [32]
  inhibition: inactive
Huh-7
  Activity: Non-Toxic
Ferriprotoporphyrin IX [33]
  inhibition: inactive
Ferriprotoporphyrin IX [34]
  pIC50: 3.92
Plasmodium falciparum [7]
  pIC50: 6.72
Plasmodium falciparum [29]
  Ratio IC50: 22
Plasmodium berghei [35]
  Activity: Active
Plasmodium falciparum [15]
  pIC50: 6.77
CHO
  pIC50: 3.69
Plasmodium berghei [36]
  pIC50: 5.85
[19]
  remaining at 0.5 h, 1 µM: 37%
[24]
  solubility kinetic at 2 h: 80 µM (≈ 38.7 µg/mL)
[26]
  selectivity ratio: 1080

— ChEMBL document CHEMBL3994624, “Antimalarial Pyrido[1,2-a]benzimidazoles: Lead Optimization, Parasite Life Cycle Stage Profile, Mechanistic Evaluation, Killing Kinetics, and in Vivo Oral Efficacy in a Mouse Model” (J Med Chem, 2017)
